This is an account of results in ChEMBL document CHEMBL1150419, “Structure-activity relationships of a peptide inhibitor of the human FcRn:human IgG interaction” (Bioorg Med Chem, 2008).

Square brackets hold non-standard residues; d marks the D form. Peptide text beside a SMILES is read from it. Dap = NC[C@H](N)C(=O)O

T1 sequence (P55899 whole entry, the tested form may be a part): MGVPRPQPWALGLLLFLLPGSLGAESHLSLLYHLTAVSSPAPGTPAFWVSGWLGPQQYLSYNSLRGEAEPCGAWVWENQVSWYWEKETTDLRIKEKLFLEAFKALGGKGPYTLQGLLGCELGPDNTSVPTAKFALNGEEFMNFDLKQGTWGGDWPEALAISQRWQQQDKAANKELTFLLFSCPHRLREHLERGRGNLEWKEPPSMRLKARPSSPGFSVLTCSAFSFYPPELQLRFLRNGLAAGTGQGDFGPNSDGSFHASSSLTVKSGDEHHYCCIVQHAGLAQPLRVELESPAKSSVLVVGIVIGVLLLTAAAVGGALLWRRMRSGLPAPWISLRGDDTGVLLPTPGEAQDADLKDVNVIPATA

One assay has as its target T1, IgG receptor FcRn large subunit p51 (Homo sapiens, UniProt P55899). Description: Inhibition of human IgG binding to soluble human FcRn by ELISA. In a few lines:
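Biotinylated soluble human FcRn immobilized on neutravidin plates, incubated with hIgG (3 nM, constant) and peptide at varying concentrations for 2 h at 37 °C. After washing, bound hIgG detected with peroxidase-conjugated hIgG-specific Fab fragments.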
On the technique in general: ELISA stands for enzyme-linked immunosorbent assay.
Consider `CC(C)C[C@@H](C(=O)N[C@@H](Cc1ccc(O)cc1)C(=O)N1CCC[C@H]1C(=O)N[C@@H](CS)C(=O)O)N1CC[C@H](NC(=O)CNC(=O)[C@H](Cc2ccccc2)NC(=O)[C@H](Cc2cnc[nH]2)NC(=O)CNC(=O)[C@@H](NC(=O)[C@@H](NC(=O)[C@H](Cc2ccccc2)NC(=O)[C@@H](N)CCCNC(=N)N)C(C)(C)S)[C@@H](C)O)C1=O`, for which the half-maximal inhibitory concentration (IC50) (in general, the midpoint of a concentration-inhibition curve) came out at 19 µM.
The same measure, in the same setting: next, `CC(C)C[C@H](NC(=O)c1cccc(CNC(=O)[C@H](Cc2ccccc2)NC(=O)[C@H](Cc2cnc[nH]2)NC(=O)CNC(=O)[C@@H](NC(=O)[C@@H](NC(=O)[C@H](Cc2ccccc2)NC(=O)[C@@H](N)CCCN=C(N)N)C(C)(C)S)[C@@H](C)O)c1)C(=O)N[C@@H](Cc1ccc(O)cc1)C(=O)N1CCC[C@H]1C(=O)N[C@@H](CS)C(=O)O`: 57 µM.
As for `CC(C)C[C@H](NC(=O)[C@@H](C)NC(=O)[C@@H](Cc1ccccc1)NC(=O)[C@H](Cc1ccccc1)NC(=O)[C@H](Cc1cnc[nH]1)NC(=O)CNC(=O)[C@@H](NC(=O)[C@@H](NC(=O)[C@H](Cc1ccccc1)NC(=O)[C@H](CCCNC(=N)N)NC(=O)[C@@H](N)CCC(N)=O)C(C)(C)S)[C@@H](C)O)C(=O)N[C@@H](Cc1ccc(O)cc1)C(=O)N1CCC[C@H]1C(=O)N[C@@H](CS)C(=O)N[C@@H](CC(N)=O)C(=O)NCC(=O)N1CCC[C@H]1C(=O)O`, the IC50 is 4.3 µM.
In turn, `CC(C)C[C@@H](C(=O)N[C@@H](Cc1ccc(O)cc1)C(=O)N1CCC[C@H]1C(=O)N[C@@H](CS)C(N)=O)N(C)C(=O)CN(C)C(=O)CNC(=O)[C@H](Cc1ccccc1)NC(=O)[C@H](Cc1csc[n+]1C)NC(=O)CNC(=O)[C@@H](NC(=O)[C@@H](NC(=O)[C@H](Cc1ccccc1)NC(=O)[C@@H](N)CCCN=C(N)N)C(C)(C)S)[C@@H](C)O` gave an IC50 of 2.4 µM.
Take `CC(C)C[C@H](NC(=O)CNC(=O)CNC(=O)[C@H](Cc1ccccc1)NC(=O)[C@H](Cc1cnc[nH]1)NC(=O)CNC(=O)[C@@H](NC(=O)[C@H](CCCN)NC(=O)[C@H](Cc1ccccc1)NC(=O)[C@H](CCCNC(=N)N)NC(=O)[C@@H](N)CCC(N)=O)[C@@H](C)O)C(=O)N[C@@H](Cc1ccc(O)cc1)C(=O)N1CCC[C@H]1C(=O)N[C@@H](CCC(=O)O)C(=O)N[C@@H](CC(N)=O)C(=O)NCC(=O)N1CCC[C@H]1C(=O)O`: the IC50 is 30 µM.
Still for that read-out and setting: next, `CC(C)C[C@H](NC(=O)CN(C)C(=O)CNC(=O)[C@H](Cc1ccccc1)NC(=O)[C@H](Cc1cnc[nH]1)NC(=O)CNC(=O)[C@@H](NC(=O)[C@@H](NC(=O)[C@H](Cc1ccccc1)NC(=O)[C@H](CCCN=C(N)N)NC(=O)[C@@H](N)CCC(N)=O)C(C)(C)S)[C@@H](C)O)C(=O)N[C@@H](Cc1ccc(O)cc1)C(=O)N1CCC[C@H]1C(=O)N[C@@H](CS)C(=O)N[C@@H](CC(N)=O)C(=O)NCC(=O)N1CCC[C@H]1C(=O)O`: 0.9 µM; `CC(C)C[C@H](NC(=O)[C@H]1CCCN1C(=O)[C@H]1CCCN1C(=O)[C@H](Cc1ccccc1)NC(=O)[C@H](Cc1cnc[nH]1)NC(=O)CNC(=O)[C@@H](NC(=O)[C@@H](NC(=O)[C@H](Cc1ccccc1)NC(=O)[C@H](CCCNC(=N)N)NC(=O)[C@@H](N)CCC(N)=O)C(C)(C)S)[C@@H](C)O)C(=O)N[C@@H](Cc1ccc(O)cc1)C(=O)N1CCC[C@H]1C(=O)N[C@@H](CS)C(=O)N[C@@H](CC(N)=O)C(=O)NCC(=O)N1CCC[C@H]1C(=O)O`: 21 µM.
On the same count and under the same terms, in the case of `CC(C)C[C@H](NC(=O)CNC(=O)CNC(=O)[C@H](Cc1ccccc1)NC(=O)[C@H](Cc1cnc[nH]1)NC(=O)CNC(=O)[C@@H](NC(=O)[C@H](CCCN)NC(=O)[C@H](Cc1ccccc1)NC(=O)[C@H](CCCNC(=N)N)NC(=O)[C@@H](N)CCC(N)=O)[C@@H](C)O)C(=O)N[C@@H](Cc1ccc(O)cc1)C(=O)N1CCC[C@H]1C(=O)N[C@@H](CC(=O)O)C(=O)N[C@@H](CC(N)=O)C(=O)NCC(=O)N1CCC[C@H]1C(=O)O` it was 120 µM; in that of `CC[C@H](C)[C@@H](NC(=O)CNC(=O)[C@H](Cc1ccccc1)NC(=O)[C@H](Cc1cnc[nH]1)NC(=O)CNC(=O)[C@@H](NC(=O)[C@@H](NC(=O)[C@H](Cc1ccccc1)NC(=O)[C@H](CCCNC(=N)N)NC(=O)[C@@H](N)CCC(N)=O)C(C)(C)S)[C@@H](C)O)C(=O)N[C@@H](CC(C)C)C(=O)N[C@@H](Cc1ccc(O)cc1)C(=O)N1CCC[C@H]1C(=O)N[C@@H](CS)C(=O)N[C@@H](CC(N)=O)C(=O)NCC(=O)N1CCC[C@H]1C(=O)O`, 18 µM.
The same measure, in the same setting: in the case of `CC(C)C[C@H](NC(=O)CNC(=O)[C@H]1CCCN1C(=O)[C@H](Cc1ccccc1)NC(=O)[C@H](Cc1cnc[nH]1)NC(=O)CNC(=O)[C@@H](NC(=O)[C@@H](NC(=O)[C@H](Cc1ccccc1)NC(=O)[C@H](CCCN=C(N)N)NC(=O)[C@@H](N)CCC(N)=O)C(C)(C)S)[C@@H](C)O)C(=O)N[C@@H](Cc1ccc(O)cc1)C(=O)N1CCC[C@H]1C(=O)N[C@@H](CS)C(=O)N[C@@H](CC(N)=O)C(=O)NCC(=O)N1CCC[C@H]1C(=O)O` it was 5 µM; in that of `CC(C)C[C@H](NC(=O)[C@H]1CS[C@@H]2CC[C@@H](NC(=O)[C@H](Cc3ccccc3)NC(=O)[C@H](Cc3cnc[nH]3)NC(=O)CNC(=O)[C@@H](NC(=O)[C@H](NC(=O)[C@H](Cc3ccccc3)NC(=O)[C@@H](N)CCCN=C(N)N)C(C)(C)S)[C@@H](C)O)C(=O)N12)C(=O)N[C@@H](Cc1ccc(O)cc1)C(=O)N1CCC[C@H]1C(=O)N[C@@H](CS)C(=O)O`, 2.2 µM.
Compound `CC(C)C[C@H](NC(=O)CNC(=O)CNC(=O)[C@H](Cc1ccccc1)NC(=O)[C@H](Cc1cnc[nH]1)NC(=O)CNC(=O)[C@@H](NC(=O)[C@H](CN)NC(=O)[C@H](Cc1ccccc1)NC(=O)[C@H](CCCN=C(N)N)NC(=O)[C@@H](N)CCC(N)=O)[C@@H](C)O)C(=O)N[C@@H](Cc1ccc(O)cc1)C(=O)N1CCC[C@H]1C(=O)N[C@@H](CCC(=O)O)C(=O)N[C@@H](CC(N)=O)C(=O)NCC(=O)N1CCC[C@H]1C(=O)O` (H-QRF[Dap]TGHFGGLYPENGP-OH) gave a concentration for half-maximal inhibition (IC50) of more than 125 µM.

A further assay deals with T1, IgG receptor FcRn large subunit p51. Description: Binding affinity to human FcRn at pH 6 by surface plasmon resonance assay. Put shortly:
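Soluble human FcRn coupled to the dextran surface of a CM5 chip; peptide dilutions flowed over the chip. The equilibrium response at each dilution was plotted against concentration and fitted to a steady-state affinity model to give Kd.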
Background: SPR reads the build-up and loss of mass on a sensor chip optically.
Regarding `CC(C)C[C@H](NC(=O)[C@@H](Cc1cnc[nH]1)NC(=O)CNC(=O)[C@H](Cc1ccccc1)NC(=O)[C@H](Cc1cnc[nH]1)NC(=O)CNC(=O)[C@@H](NC(=O)[C@@H](NC(=O)[C@H](Cc1ccccc1)NC(=O)[C@H](CCCN=C(N)N)NC(=O)[C@@H](N)CCC(N)=O)C(C)(C)S)[C@@H](C)O)C(=O)N[C@@H](Cc1ccc(O)cc1)C(=O)N1CCC[C@H]1C(=O)N[C@@H](CS)C(=O)N[C@@H](CC(N)=O)C(=O)NCC(=O)N1CCC[C@H]1C(=O)O`, the dissociation constant (Kd) – broadly, the equilibrium constant for the complex coming apart – was 2 µM.
The same measure, in the same setting: next, `CC(C)C[C@H](NC(=O)CNC(=O)CNC(=O)[C@H](Cc1ccccc1)NC(=O)[C@H](Cc1cnc[nH]1)NC(=O)CNC(=O)[C@@H](NC(=O)[C@H](NC(=O)[C@H](Cc1ccccc1)NC(=O)[C@@H](CCCN=C(N)N)NC(=O)[C@@H](N)CCC(N)=O)C(C)(C)S)[C@@H](C)O)C(=O)N[C@@H](Cc1ccc(O)cc1)C(=O)N1CCC[C@H]1C(=O)N[C@H](CS)C(=O)N[C@@H](CC(N)=O)C(=O)NCC(=O)N1CCC[C@H]1C(=O)O`: 0.28 µM; `CC(C)C[C@H](NC(=O)[C@@H](Cc1ccccc1)NC(=O)CNC(=O)[C@H](Cc1ccccc1)NC(=O)[C@H](Cc1cnc[nH]1)NC(=O)CNC(=O)[C@@H](NC(=O)[C@@H](NC(=O)[C@H](Cc1ccccc1)NC(=O)[C@H](CCCNC(=N)N)NC(=O)[C@@H](N)CCC(N)=O)C(C)(C)S)[C@@H](C)O)C(=O)N[C@@H](Cc1ccc(O)cc1)C(=O)N1CCC[C@H]1C(=O)N[C@@H](CS)C(=O)N[C@@H](CC(N)=O)C(=O)NCC(=O)N1CCC[C@H]1C(=O)O`: 1.7 µM; `CC(C)C[C@H](NC(=O)CNC(=O)CNC(=O)[C@H](Cc1ccccc1)NC(=O)[C@H](Cc1cnc[nH]1)NC(=O)CNC(=O)[C@@H](NC(=O)[C@H](CCN)NC(=O)[C@H](Cc1ccccc1)NC(=O)[C@H](CCCN=C(N)N)NC(=O)[C@@H](N)CCC(N)=O)[C@@H](C)O)C(=O)N[C@@H](Cc1ccc(O)cc1)C(=O)N1CCC[C@H]1C(=O)N[C@@H](CC(=O)O)C(=O)N[C@@H](CC(N)=O)C(=O)NCC(=O)N1CCC[C@H]1C(=O)O`: 8.4 µM.
On to `CC(C)C[C@H](NC(=O)CNC(=O)CNC(=O)[C@H](Cc1ccccc1)NC(=O)[C@H](Cc1cnc[nH]1)NC(=O)CNC(=O)[C@@H](NC(=O)[C@H](CS)NC(=O)[C@H](Cc1ccccc1)NC(=O)[C@H](CCCNC(=N)N)NC(=O)[C@@H](N)CCC(N)=O)[C@@H](C)O)C(=O)N[C@@H](Cc1ccc(O)cc1)C(=O)N1CCC[C@H]1C(=O)N[C@@H](CS)C(=O)N[C@@H](CC(N)=O)C(N)=O`, for which the affinity, expressed as Kd, was 6.1 µM.
Regarding `CC(C)C[C@H](NC(=O)CN(C)C(=O)[C@@H](C)NC(=O)[C@H](Cc1ccccc1)NC(=O)[C@H](Cc1cnc[nH]1)NC(=O)CNC(=O)[C@@H](NC(=O)[C@@H](NC(=O)[C@H](Cc1ccccc1)NC(=O)[C@H](CCCNC(=N)N)NC(=O)[C@@H](N)CCC(N)=O)C(C)(C)S)[C@@H](C)O)C(=O)N[C@@H](Cc1ccc(O)cc1)C(=O)N1CCC[C@H]1C(=O)N[C@@H](CS)C(=O)N[C@@H](CC(N)=O)C(=O)NCC(=O)N1CCC[C@H]1C(=O)O`, the Kd was found to be 0.19 µM.
`CC(C)C[C@H](NC(=O)CNC(=O)CNC(=O)[C@H](Cc1ccccc1)NC(=O)[C@H](Cc1cnc[nH]1)NC(=O)CNC(=O)[C@H](NC(=O)[C@H](NC(=O)[C@H](Cc1ccccc1)NC(=O)[C@H](CCCN=C(N)N)NC(=O)[C@@H](N)CCC(N)=O)C(C)(C)S)[C@@H](C)O)C(=O)N[C@@H](Cc1ccc(O)cc1)C(=O)N1CCC[C@H]1C(=O)N[C@H](CS)C(=O)N[C@@H](CC(N)=O)C(=O)NCC(=O)N1CCC[C@H]1C(=O)O` came in with a Kd of more than 250 µM.
Still for that read-out and setting: next, `CC(C)C[C@H](NC(=O)[C@@H]1CCCN1C(=O)[C@@H](Cc1ccccc1)NC(=O)[C@H](Cc1ccccc1)NC(=O)[C@H](Cc1cnc[nH]1)NC(=O)CNC(=O)[C@@H](NC(=O)[C@@H](NC(=O)[C@H](Cc1ccccc1)NC(=O)[C@H](CCCNC(=N)N)NC(=O)[C@@H](N)CCC(N)=O)C(C)(C)S)[C@@H](C)O)C(=O)N[C@@H](Cc1ccc(O)cc1)C(=O)N1CCC[C@H]1C(=O)N[C@@H](CS)C(=O)N[C@@H](CC(N)=O)C(=O)NCC(=O)N1CCC[C@H]1C(=O)O`: 3.8 µM.
